Most compounds without a hit are left out; they make up all but 1.8% or so of the library.
Runt-CBFb FRET: Runt domain-CBFb interaction inhibition. Cerulean-Runt/Venus-CBFb FRET ratio 530/480, 1 h. Q01196+Q13951. actives 0.46% (n = 220,000). inhibition, % at 20 µM;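 active means inhibition over about 50% at 20 µM in the single-dose screen, limit read from the data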
Target sequence (Q01196 whole entry, looked up, the tested form may be a part): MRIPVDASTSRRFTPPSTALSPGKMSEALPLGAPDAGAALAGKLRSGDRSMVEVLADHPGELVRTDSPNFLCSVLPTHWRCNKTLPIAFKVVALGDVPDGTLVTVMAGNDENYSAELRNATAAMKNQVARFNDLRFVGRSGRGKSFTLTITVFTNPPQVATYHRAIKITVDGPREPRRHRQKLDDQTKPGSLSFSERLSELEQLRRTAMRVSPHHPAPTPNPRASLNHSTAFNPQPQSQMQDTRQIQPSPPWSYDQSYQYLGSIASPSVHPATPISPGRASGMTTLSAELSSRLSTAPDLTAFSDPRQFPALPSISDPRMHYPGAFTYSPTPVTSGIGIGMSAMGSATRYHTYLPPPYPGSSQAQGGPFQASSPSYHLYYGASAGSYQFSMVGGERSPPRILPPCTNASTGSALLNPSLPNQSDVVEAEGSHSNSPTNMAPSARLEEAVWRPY
Target sequence (Q13951 whole entry, looked up, the tested form may be a part): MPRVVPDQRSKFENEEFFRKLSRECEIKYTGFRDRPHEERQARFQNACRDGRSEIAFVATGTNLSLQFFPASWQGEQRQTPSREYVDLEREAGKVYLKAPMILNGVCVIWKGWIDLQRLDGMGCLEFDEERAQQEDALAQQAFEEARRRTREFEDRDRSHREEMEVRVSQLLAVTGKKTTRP
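test system = Cerulean-tagged RUNX1 Runt domain (FRET donor) fusion protein | reagent = Venus-CBFb binding partner, 100 nM | incubation = protein complex preformed 1 h, compound exposure 1 h, room temperature, dark | detection = FRET fluorescence | read-out basis = loss of energy transfer signal | controls = 5 µM unlabeled CBFb as full-inhibition high control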
RanGTP-Imp inh: disruptors of Ran-importin-beta complex formation – biochemical, FRET, CFP-Ran, YFP-importin-beta, homogeneous, primary screen; cell-free CFP-Ran/YFP-importin-beta FRET ratio; actives 1.1% (n = 300,000); AID 2216; inhibition, % (test concentration not listed);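 active means more than half of the replicate wells show a fall in the fluorescence ratio signal beyond about 16%, limit read from the data, passing the limit was not always enough; inconclusive means exactly half of the replicate wells pass the set limit; inactive means fewer than half of replicates pass the limit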
Hck Nef HTS: inhibitors of human Hck kinase activated by Nef | Recombinant Hck-YEEI plus Nef, Z-Lyte FRET kinase assay | inhibition, % at 20 µM | actives 0.68% (n = 220,000);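 active means Hck-Nef kinase inhibition above about 50%, limit read from the data; inactive means inhibition below that limit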
Runt-SMMHC FRET: inhibitors of human RUNX1 Runt domain binding to CBFb-SMMHC; inhibition, % at 20 µM; Cerulean-Runt/Venus-CBFb-SMMHC FRET ratio 530/480, 1 h; actives 0.74% (n = 220,000); AID 1434;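 active means mean inhibition across duplicate retests at 20 µM reaching about 50%, limit read from the data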;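 further: inhibitors lower the FRET ratio by blocking Runt binding to CBFb-SMMHC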
Hck Nef conf: Hck-Nef kinase inhibition, confirmation; shares compounds with Hck Nef HTS; Recombinant Hck-YEEI:Nef, Z-Lyte FRET kinase assay; calls only at 10 µM; actives 28% (n = 1,300);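 active means average inhibition of at least 50%, with Z-scores no higher than 3 in both the phospho-tyrosine peptide and fluorescence counterscreens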
Each line names hits and unclear results; the compound was inactive in the other large screens (follow-up assays come after a bar, where shown).

CCOC(=O)C1=NOC(C(=O)NN(C)c2ncc(C(F)(F)F)cc2Cl)C1 (configuration not stated)	Hck Nef HTS 60 | Hck Nef conf inactive
Cn1nnnc1SCC(=O)Nc1ccc(Oc2ccccc2)cc1	none
CC(=O)Nc1ccc(N2C(=O)c3ccc(C(=O)Nc4nnc(SCc5ccc(F)cc5)s4)cc3C2=O)cc1	Hck Nef HTS 86 | Hck Nef conf inactive
CCCSC1=N/C(=C\c2ccc([N+](=O)[O-])o2)C(=O)S1	Hck Nef HTS 51 (no result: RanGTP-Imp inh) | Hck Nef conf inactive
CC(Oc1ccc2ccc(=O)oc2c1)C(=O)NC1CCN(Cc2ccccc2)CC1 (configuration not stated)	none (no result: Runt-CBFb FRET, Hck Nef HTS, Runt-SMMHC FRET)
O=C1C(=O)N(CCN2CCOCC2)C(c2cccnc2)/C1=C(/O)c1ccccc1 (configuration not stated)	none (no result: Runt-CBFb FRET, Runt-SMMHC FRET)
Cc1nn(-c2ccccc2)c(C)c1-c1cc(C(=O)N/N=C/c2ccc(O)cc2)[nH]n1	Hck Nef HTS 66.3 | Hck Nef conf active
Nc1ccc(-n2c(N)c(C(=O)NCc3ccc4c(c3)OCO4)c3nc4ccccc4nc32)cc1	none (no result: Runt-CBFb FRET, Runt-SMMHC FRET)
O=[N+]([O-])c1ccc(N/N=C/c2ccc(O)c(O)c2O)c(S(=O)(=O)N2CCOCC2)c1	Hck Nef HTS 117 | Hck Nef conf inactive
COc1ccc(NC(=O)N2CCN(C(=O)Nc3ccc(OC)cc3)CC2)cc1	none
O=C(c1cnn(C(=O)c2cccc(S(=O)(=O)N3CCOCC3)c2)c1)c1ccccc1O	Hck Nef HTS 128.8 | Hck Nef conf active
CCC/C=N/NC(=O)c1cccc(Br)c1	Hck Nef HTS 119 | Hck Nef conf inactive
CCOC(=O)c1c(C)[nH]c(C(=O)OCC(=O)N2CCc3ccccc32)c1C	Hck Nef HTS 92.5 | Hck Nef conf inactive
O=C(Nc1c2ccccc2nc2ccccc12)C(Cl)(Cl)Cl	RanGTP-Imp inh 135.1, Hck Nef HTS 71.0 | Hck Nef conf inactive
CCc1cc(=O)oc2cc(OCc3ccc(C(=O)O)o3)ccc12	none (no result: Runt-CBFb FRET, Hck Nef HTS, Runt-SMMHC FRET)
CCc1ccccc1NC(=O)CNCC(=O)Nc1ccccc1CC	none (no result: Runt-CBFb FRET, Hck Nef HTS, Runt-SMMHC FRET)
CCO[C@H]1OC(C(=O)N2CCN(Cc3ccc4c(c3)OCO4)CC2)=C[C@@H](C2CC2)[C@@H]1CCCO	none
CC(C)CCOC(=O)C[N+](C)(C)CCOC1CC2CCC1(C)C2(C)C (configuration not stated)	none
COC(=O)C1(Cc2ccccc2)NC(c2ccc(F)cc2)C2C(=O)N(C)C(=O)C21 (configuration not stated)	none
CS(=O)(=O)Nc1ccc(C(=O)Nc2ccccc2-c2ccccc2)cc1	none (no result: Runt-CBFb FRET, Hck Nef HTS, Runt-SMMHC FRET)
Cc1cccn2c(=O)c(/C=N/O)c(Nc3ccccc3F)nc12	Hck Nef HTS 70.3 | Hck Nef conf inactive
Cc1cc(Cl)c2ccccc2n1	none
COc1ccc(/C=N/NC(=O)c2cc(C(C)(C)C)[nH]n2)cc1COc1ccc(F)cc1F	RanGTP-Imp inh 51, Hck Nef HTS 58 | Hck Nef conf inactive
O=C1NC(=Nc2ccc(O)cc2)S/C1=C/c1ccco1	Hck Nef HTS 81.0 | Hck Nef conf inactive
CC(=O)OCC1=C(C(=O)O)N2C(=O)C(NC(=O)C(C)Cn3nc(C)c(Cl)c3C)C2SC1 (configuration not stated)	Hck Nef HTS 70 | Hck Nef conf inactive
O=C(Cn1nc(-c2ccc3c(c2)OCCO3)ccc1=O)Nc1ccc(-n2cnnn2)cc1	Hck Nef HTS 52.3 | Hck Nef conf inactive
O=C(NCCc1cscn1)C1CCC(=O)N(Cc2ccc(Cl)cc2)C1 (configuration not stated)	none (no result: Runt-CBFb FRET, Hck Nef HTS, Runt-SMMHC FRET)
COc1ccc(-c2ccc(/C=N/NC(=O)Cc3nnc(N)s3)o2)cc1Cl	Hck Nef HTS 79 | Hck Nef conf inactive
COc1ccc(NC(=O)CSc2c(C)nn(-c3nnc(C)c(=O)[nH]3)c2C)cc1	Hck Nef HTS 108.1 | Hck Nef conf inactive
CCOC(=O)c1c(NC(=S)N2CCCCC2)sc2c1CCN(C(=O)OCC)C2	none
COc1ccc(C(=O)n2cc(C(=O)c3cc(C)ccc3O)cn2)cc1OC	Hck Nef HTS 67 | Hck Nef conf active
Oc1cccc(Nc2nc(O)c(/C=C3\C=Nc4ccccc43)s2)c1	Hck Nef HTS 88.2 (no result: RanGTP-Imp inh) | Hck Nef conf active
Cc1ccc(NC(=S)N2CCC(N(C)CC3CCCO3)CC2)cc1 (configuration not stated)	none
Nc1cc(C(=O)OCC(=O)NCCCc2ccccc2)ccc1Cl	none (no result: Runt-CBFb FRET, Hck Nef HTS, Runt-SMMHC FRET)
Nc1nc2sc3c(c2c(=O)s1)CCCC3	none
Cc1cc(/C=C2\NC(=O)NC2=O)c(C)n1-c1cccnc1	Hck Nef HTS 52.2 | Hck Nef conf inactive
Cc1nnc(N(C)C(=O)c2ccncc2)s1	none
CC(C)C(=O)Nc1ccc2nn(-c3ccccc3)nc2c1	none
Cc1ccc(CNc2ncccc2-c2nc3cc(Cl)ccc3o2)cc1	Hck Nef HTS 66 | Hck Nef conf active
O=C1N/C(=C/c2ccc(N3CCOCC3)o2)C(=O)N1c1ccccc1	none (no result: RanGTP-Imp inh)
Cc1ccc(/C=C/C(=O)c2ccc(C)cc2)cc1	none
Cc1ccc(C(=O)NC(=S)Nc2ccc(-c3ccc(CO)o3)cc2)cc1	RanGTP-Imp inh inconclusive, Hck Nef HTS 61 | Hck Nef conf inactive
Cc1ccc(C2=NC(=O)/C(=C/c3cc(O)c(O)c(Br)c3)S2)cc1	Hck Nef HTS 50 (no result: RanGTP-Imp inh) | Hck Nef conf active
Cn1cc(/C=C/C(=O)c2ccccc2)c2ccccc21	RanGTP-Imp inh 35.5
N#Cc1c(-c2cccc(Br)c2)cc(-c2ccco2)[nH]c1=O	RanGTP-Imp inh 71.5, Runt-SMMHC FRET 90.5
COC(=O)c1cc(S(=O)(=O)NCC2CCN(CCc3ccc(OC)cc3)CC2)c[nH]1	none (no result: Runt-CBFb FRET, Hck Nef HTS, Runt-SMMHC FRET)
CCCN1CC=C2C(C#N)=C(N)C(C#N)(C#N)C(c3cccc(OC)c3OC)C2C1 (configuration not stated)	Runt-CBFb FRET 94.5, RanGTP-Imp inh 104.0, Runt-SMMHC FRET 77.6
COc1cccc(C(=O)Nc2ccc(S(=O)(=O)Nc3onc(C)c3C)cc2)c1	none
CC(=O)N=c1c(C#N)cc2c(=O)n3ccccc3nc2n1Cc1ccccc1	Runt-CBFb FRET 138, RanGTP-Imp inh 32, Runt-SMMHC FRET 81
Cc1cc(F)ccc1NCc1ccc([N+](=O)[O-])cc1	none
Cc1cc(C)n2nc(C(=O)Nc3cccc(S(=O)(=O)N(C)c4ccccc4)c3)nc2n1	none
CC(C)(C)c1ccc(S(=O)(=O)NCC(=O)N2CCCC2)cc1	none (no result: Runt-CBFb FRET, Hck Nef HTS, Runt-SMMHC FRET)
COc1ccc(C(=O)CSc2nnc(-c3ccco3)n2C)cc1	none
COc1ccc(OC)c(N(CC(=O)N2CCCC2)S(=O)(=O)c2ccc(OC)c(OC)c2)c1	none
O=C1/C(=C/c2ccco2)CCc2ccccc21	Hck Nef HTS 100.1 | Hck Nef conf inactive
Cc1nn(C)cc1/C=C/C(=O)c1ccccc1	none
COc1ccc(NC(=O)c2nc[nH]c2C(=O)N[C@@H](C)C(=O)OC(C)(C)C)cc1	Hck Nef HTS 53.2 | Hck Nef conf inactive
CCCCNC(=O)c1cc2c(=O)n3cccc(C)c3nc2n(Cc2ccncc2)c1=N	RanGTP-Imp inh 188, Hck Nef HTS 67, Runt-SMMHC FRET 70 | Hck Nef conf inactive
O=C(Nc1ccc(F)cc1)c1oc2ccccc2c1NC(=O)C1CC1	none (no result: Runt-CBFb FRET, Hck Nef HTS, Runt-SMMHC FRET)
